# Data as given in ChEMBL document CHEMBL1150387, “Development and experimental validation of a docking strategy for the generation of kinase-targeted libraries” (J Med Chem, 2008).
# Assays:
# [1] = molecular target: T1, Mitogen-activated protein kinase 12 (Homo sapiens) (UniProt P53778); test: Inhibition of p38-gamma at 10 uM by HTRF assay relative to control
# T1 sequence (whole entry): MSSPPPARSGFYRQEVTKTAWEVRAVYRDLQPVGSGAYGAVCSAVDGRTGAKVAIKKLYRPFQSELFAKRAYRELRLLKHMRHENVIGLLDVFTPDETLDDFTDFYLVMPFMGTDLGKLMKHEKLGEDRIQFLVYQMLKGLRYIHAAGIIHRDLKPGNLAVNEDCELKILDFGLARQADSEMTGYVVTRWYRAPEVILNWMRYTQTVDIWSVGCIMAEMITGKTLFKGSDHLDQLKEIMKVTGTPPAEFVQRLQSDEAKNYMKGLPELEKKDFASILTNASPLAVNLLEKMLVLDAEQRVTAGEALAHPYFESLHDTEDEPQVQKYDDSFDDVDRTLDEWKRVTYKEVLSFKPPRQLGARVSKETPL
# In short: (§1)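 HTRF kinase assay, one panel of kinases. Inhibitor stock 50 µM in 100% DMSO; tested at 10 µM. ATP and substrate at final levels near Km. Final buffer: 50 mM Hepes/NaOH pH 7.4, 40 µM Na3VO4, 0.005% Tween-20, 1 mM DTT, MnCl2 or MgCl2 at kinase-dependent levels. Started by adding ATP/substrate. Reaction run at room temperature, time varied by kinase. Detection mix in 50 mM Hepes pH 7.4, 0.1% BSA, 150 mM KF, incubated ≥1 h at room temperature. Activity expressed as % of uninhibited control; n=2.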
# [2] = molecular target: Mitogen-activated protein kinase 14 (Homo sapiens) (UniProt Q16539); test: Inhibition of p38alpha at 10 uM by HTRF assay relative to control; in short: as §1
# [3] = molecular target: Protein-tyrosine kinase 6 (Homo sapiens) (UniProt Q13882); test: Inhibition of Brk at 10 uM by HTRF assay relative to control; in short: as §1
# [4] = Inhibition of IRK at 10 uM by HTRF assay relative to control; in short: as §1
# [5] = molecular target: Mitogen-activated protein kinase 8 (Homo sapiens) (UniProt P45983); test: Inhibition of JNK1 at 10 uM by HTRF assay relative to control; in short: as §1
# [6] = molecular target: Vascular endothelial growth factor receptor 2 (Homo sapiens) (UniProt P35968); test: Inhibition of KDR at 10 uM by HTRF assay relative to control; in short: as §1
# [7] = molecular target: T2, Tyrosine-protein kinase ZAP-70 (Homo sapiens) (UniProt P43403); test: Inhibition of ZAP70 at 10 uM by HTRF assay relative to control; in short: as §1
# T2 sequence (whole entry): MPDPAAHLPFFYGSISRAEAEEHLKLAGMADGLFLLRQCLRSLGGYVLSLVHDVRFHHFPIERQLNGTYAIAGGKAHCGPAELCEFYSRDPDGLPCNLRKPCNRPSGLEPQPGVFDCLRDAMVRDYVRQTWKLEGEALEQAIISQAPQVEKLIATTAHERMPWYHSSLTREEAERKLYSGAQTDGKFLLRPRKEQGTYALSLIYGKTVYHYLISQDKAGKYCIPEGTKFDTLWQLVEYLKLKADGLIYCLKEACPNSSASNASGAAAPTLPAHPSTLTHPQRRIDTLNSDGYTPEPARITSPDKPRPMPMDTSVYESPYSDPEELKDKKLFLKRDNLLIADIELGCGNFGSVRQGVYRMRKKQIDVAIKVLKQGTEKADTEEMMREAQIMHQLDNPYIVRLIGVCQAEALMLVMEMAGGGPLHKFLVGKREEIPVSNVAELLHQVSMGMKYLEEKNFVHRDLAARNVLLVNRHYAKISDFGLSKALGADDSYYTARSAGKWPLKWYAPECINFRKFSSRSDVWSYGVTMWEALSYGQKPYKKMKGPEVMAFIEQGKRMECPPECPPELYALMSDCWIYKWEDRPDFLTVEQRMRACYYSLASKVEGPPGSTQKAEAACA
# [8] = molecular target: T3, Inhibitor of nuclear factor kappa-B kinase subunit beta (Homo sapiens) (UniProt O14920); test: Inhibition of IKK-beta at 10 uM by HTRF assay relative to control; in short: as §1
# T3 sequence (whole entry): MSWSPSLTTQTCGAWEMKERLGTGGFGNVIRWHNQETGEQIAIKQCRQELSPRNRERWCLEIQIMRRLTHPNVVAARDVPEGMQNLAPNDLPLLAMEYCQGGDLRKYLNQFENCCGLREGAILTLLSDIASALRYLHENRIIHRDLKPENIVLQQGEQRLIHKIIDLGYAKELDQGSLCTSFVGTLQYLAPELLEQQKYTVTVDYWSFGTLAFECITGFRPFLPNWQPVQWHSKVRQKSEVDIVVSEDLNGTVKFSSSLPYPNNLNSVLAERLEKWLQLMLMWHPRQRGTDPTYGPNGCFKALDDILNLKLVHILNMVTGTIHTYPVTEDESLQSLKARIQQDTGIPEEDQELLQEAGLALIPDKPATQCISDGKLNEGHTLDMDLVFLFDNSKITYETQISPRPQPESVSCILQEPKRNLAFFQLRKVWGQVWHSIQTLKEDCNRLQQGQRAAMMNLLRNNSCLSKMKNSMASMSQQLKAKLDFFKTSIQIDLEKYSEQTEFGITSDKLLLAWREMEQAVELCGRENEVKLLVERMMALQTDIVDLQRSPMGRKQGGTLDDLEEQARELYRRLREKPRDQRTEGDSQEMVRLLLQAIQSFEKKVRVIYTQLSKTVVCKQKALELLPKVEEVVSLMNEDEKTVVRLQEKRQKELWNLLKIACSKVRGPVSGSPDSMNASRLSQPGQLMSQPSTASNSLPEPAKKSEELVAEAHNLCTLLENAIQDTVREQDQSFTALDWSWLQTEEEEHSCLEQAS
# [9] = molecular target: Tyrosine-protein kinase ABL1 (Homo sapiens) (UniProt P00519); test: Inhibition of Abl at 10 uM by HTRF assay relative to control; in short: as §1
# [10] = molecular target: Epidermal growth factor receptor (Homo sapiens) (UniProt P00533); test: Inhibition of EGFR at 10 uM by HTRF assay relative to control; in short: as §1
# [11] = molecular target: Proto-oncogene tyrosine-protein kinase Src (Homo sapiens) (UniProt P12931); test: Inhibition of Src at 10 uM by HTRF assay relative to control; in short: as §1
# [12] = molecular target: Tyrosine-protein kinase Lyn (Homo sapiens) (UniProt P07948); test: Inhibition of Lyn at 10 uM by HTRF assay relative to control; in short: as §1
# [13] = molecular target: 3-phosphoinositide-dependent protein kinase 1 (Homo sapiens) (UniProt O15530); test: Inhibition of PDK1 at 10 uM by HTRF assay relative to control
# [14] = molecular target: Focal adhesion kinase 1 (Homo sapiens) (UniProt Q05397); test: Inhibition of FAK at 10 uM by HTRF assay relative to control; in short: as §1
# Chain of Vascular endothelial growth factor receptor 2 (Homo sapiens) (P35968 whole entry): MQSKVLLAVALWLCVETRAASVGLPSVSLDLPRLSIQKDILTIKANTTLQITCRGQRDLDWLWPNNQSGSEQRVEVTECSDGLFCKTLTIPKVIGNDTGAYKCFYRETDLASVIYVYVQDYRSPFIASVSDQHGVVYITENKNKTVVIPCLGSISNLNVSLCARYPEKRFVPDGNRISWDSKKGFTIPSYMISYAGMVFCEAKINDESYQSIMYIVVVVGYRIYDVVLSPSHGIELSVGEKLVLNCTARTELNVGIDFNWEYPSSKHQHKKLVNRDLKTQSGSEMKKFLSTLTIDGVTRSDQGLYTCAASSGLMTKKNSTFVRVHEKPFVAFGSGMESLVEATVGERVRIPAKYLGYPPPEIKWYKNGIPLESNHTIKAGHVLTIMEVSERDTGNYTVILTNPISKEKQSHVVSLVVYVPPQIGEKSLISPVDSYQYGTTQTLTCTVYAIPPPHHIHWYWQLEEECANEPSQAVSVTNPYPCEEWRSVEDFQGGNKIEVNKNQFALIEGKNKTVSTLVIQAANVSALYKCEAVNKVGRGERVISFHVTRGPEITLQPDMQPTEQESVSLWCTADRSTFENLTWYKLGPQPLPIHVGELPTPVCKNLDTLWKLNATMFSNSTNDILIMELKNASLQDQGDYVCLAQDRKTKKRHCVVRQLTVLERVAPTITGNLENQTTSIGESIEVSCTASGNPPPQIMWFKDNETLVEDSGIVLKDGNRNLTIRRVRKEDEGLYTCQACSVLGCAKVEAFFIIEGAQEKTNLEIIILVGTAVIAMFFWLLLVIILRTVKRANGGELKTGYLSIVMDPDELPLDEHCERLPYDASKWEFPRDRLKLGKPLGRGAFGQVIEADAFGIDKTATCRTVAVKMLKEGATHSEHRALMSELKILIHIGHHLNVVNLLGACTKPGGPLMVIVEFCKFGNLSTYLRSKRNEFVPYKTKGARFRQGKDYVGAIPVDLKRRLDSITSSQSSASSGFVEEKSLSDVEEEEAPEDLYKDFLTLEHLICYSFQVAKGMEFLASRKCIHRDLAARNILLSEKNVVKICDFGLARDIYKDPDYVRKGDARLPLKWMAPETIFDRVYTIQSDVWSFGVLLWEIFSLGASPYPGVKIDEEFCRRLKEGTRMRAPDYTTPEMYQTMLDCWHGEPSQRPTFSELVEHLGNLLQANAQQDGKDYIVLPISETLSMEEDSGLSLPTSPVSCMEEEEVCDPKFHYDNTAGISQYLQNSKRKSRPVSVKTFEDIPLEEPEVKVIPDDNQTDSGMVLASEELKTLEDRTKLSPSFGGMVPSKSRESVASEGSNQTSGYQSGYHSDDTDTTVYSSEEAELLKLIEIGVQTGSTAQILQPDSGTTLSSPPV
# Chain of Tyrosine-protein kinase Lyn (Homo sapiens) (P07948 2-512 limits assumed): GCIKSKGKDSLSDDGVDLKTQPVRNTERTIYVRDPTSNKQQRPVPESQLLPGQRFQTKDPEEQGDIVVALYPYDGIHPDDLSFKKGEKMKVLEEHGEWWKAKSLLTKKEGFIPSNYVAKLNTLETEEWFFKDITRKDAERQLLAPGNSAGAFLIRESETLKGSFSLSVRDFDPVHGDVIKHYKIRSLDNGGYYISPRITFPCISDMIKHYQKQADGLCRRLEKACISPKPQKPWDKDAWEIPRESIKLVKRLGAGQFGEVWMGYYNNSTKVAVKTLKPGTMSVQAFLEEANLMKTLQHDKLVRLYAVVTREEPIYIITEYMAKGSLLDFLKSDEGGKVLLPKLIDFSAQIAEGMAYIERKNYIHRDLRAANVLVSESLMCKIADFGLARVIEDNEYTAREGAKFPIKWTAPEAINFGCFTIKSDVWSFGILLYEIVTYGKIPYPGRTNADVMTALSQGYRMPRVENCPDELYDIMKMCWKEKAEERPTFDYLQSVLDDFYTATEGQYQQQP
# Chain of Epidermal growth factor receptor (Homo sapiens) (P00533 whole entry): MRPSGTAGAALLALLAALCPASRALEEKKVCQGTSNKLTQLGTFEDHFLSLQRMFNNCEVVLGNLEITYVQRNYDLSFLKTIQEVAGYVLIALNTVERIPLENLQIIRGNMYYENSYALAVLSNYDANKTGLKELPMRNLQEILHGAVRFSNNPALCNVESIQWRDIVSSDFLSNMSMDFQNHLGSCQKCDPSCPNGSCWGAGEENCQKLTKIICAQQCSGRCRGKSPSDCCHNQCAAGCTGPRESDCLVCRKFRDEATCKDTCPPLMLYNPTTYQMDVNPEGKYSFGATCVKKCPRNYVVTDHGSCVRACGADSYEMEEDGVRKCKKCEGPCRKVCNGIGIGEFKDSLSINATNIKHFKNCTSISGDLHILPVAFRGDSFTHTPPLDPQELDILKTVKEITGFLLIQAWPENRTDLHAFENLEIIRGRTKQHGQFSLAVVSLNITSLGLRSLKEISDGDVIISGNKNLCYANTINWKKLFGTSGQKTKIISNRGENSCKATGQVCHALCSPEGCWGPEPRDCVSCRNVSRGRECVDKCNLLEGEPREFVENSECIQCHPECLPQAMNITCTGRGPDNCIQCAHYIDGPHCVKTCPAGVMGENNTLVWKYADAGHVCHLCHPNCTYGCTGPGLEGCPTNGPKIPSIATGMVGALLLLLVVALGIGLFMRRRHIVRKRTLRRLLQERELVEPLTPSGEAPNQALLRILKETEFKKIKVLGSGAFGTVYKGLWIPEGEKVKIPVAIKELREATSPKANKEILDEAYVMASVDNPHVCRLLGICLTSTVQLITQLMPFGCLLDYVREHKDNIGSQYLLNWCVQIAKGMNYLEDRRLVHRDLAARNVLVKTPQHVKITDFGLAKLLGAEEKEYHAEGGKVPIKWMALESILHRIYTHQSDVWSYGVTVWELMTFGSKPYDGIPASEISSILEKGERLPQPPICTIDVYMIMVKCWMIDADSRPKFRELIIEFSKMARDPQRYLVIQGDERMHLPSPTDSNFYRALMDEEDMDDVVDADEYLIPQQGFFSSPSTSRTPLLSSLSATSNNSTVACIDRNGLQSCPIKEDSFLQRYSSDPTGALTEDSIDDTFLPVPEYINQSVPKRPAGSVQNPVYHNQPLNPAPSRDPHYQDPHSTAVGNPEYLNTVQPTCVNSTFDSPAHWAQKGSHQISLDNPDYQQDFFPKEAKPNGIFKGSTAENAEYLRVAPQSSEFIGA
# Chain of Tyrosine-protein kinase ABL1 (Homo sapiens) (P00519 whole entry): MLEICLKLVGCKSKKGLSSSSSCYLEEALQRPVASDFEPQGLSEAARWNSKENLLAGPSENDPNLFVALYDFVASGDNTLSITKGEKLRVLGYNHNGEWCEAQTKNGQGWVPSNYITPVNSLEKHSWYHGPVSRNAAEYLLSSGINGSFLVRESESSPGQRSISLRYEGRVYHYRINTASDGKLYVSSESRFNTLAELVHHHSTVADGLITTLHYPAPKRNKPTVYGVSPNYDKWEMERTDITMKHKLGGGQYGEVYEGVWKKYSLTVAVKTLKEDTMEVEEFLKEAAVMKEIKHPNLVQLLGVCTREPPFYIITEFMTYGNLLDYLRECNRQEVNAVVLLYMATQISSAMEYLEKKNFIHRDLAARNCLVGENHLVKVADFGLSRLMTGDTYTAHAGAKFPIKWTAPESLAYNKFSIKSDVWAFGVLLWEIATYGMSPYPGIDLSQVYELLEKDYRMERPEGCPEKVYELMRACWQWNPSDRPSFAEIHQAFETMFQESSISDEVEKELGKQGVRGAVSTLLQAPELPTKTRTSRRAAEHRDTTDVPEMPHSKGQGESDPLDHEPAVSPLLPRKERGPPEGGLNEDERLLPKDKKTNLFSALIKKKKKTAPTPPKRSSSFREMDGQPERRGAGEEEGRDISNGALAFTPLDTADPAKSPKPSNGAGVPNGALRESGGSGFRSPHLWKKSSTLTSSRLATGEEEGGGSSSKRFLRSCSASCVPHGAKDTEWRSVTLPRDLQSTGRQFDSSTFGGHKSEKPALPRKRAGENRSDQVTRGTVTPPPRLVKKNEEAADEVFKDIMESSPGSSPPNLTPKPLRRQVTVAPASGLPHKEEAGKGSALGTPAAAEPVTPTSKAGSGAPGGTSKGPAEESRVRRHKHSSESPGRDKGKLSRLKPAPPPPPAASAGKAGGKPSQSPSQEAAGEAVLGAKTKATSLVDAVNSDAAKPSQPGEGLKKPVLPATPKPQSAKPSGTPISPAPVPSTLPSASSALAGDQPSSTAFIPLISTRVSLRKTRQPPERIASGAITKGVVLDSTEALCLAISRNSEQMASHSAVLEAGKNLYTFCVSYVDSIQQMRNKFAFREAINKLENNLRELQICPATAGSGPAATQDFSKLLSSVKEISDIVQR
# Chain of Protein-tyrosine kinase 6 (Homo sapiens) (Q13882 whole entry, looked up): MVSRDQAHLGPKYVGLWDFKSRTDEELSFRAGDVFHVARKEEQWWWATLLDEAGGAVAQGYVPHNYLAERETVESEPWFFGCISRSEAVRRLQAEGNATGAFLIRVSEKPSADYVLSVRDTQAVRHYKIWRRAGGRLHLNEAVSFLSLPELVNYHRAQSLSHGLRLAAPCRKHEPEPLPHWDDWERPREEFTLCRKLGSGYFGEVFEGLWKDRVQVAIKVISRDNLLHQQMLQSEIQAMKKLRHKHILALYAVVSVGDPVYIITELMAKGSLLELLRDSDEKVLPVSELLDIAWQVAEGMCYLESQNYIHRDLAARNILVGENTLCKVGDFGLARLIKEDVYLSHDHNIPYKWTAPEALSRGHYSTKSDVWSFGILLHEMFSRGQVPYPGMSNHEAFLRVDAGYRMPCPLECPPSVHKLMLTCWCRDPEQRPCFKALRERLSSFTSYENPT
# Chain of Mitogen-activated protein kinase 14 (Homo sapiens) (Q16539 whole entry): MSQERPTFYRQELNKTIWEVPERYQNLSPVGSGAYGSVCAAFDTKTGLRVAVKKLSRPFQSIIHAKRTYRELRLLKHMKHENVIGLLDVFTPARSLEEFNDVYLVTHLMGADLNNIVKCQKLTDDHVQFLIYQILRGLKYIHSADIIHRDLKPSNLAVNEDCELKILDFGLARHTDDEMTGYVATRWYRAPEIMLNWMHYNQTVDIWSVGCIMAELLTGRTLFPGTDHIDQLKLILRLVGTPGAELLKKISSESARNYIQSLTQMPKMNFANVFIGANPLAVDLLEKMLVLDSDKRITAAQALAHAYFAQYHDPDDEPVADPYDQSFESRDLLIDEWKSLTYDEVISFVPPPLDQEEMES
SMILES,inhibition [1] [%],inhibition [2] [%],inhibition [3] [%],inhibition [4] [%],inhibition [5] [%],inhibition [6] [%],inhibition [7] [%],inhibition [8] [%],inhibition [9] [%],inhibition [10] [%],inhibition [11] [%],inhibition [12] [%],inhibition [13] [%],inhibition [14] [%]
Cc1cccc(Oc2ccnc(N3CCN(C(=O)c4c(C)noc4C)CC3)n2)c1,7,0,2,0,13,18,4,3,0,0,0,0,0,0
CN(CCCn1ccnc1)C(=O)[C@@H]1CCCN1c1nccc(Nc2ccccc2)n1,1,1,4,0,0,3,3,3,2,5,8,0,1,10
Cc1cccc(Oc2ccnc(N3CCC[C@H]3C(=O)NCc3cccnc3)n2)c1,0,0,0,0,6,4,6,0,7,0,0,6,0,0
CN(C)CC(C)(C)CNC(=O)C1CCN(c2cc(N3CCOCC3)nc(N)n2)CC1,2,0,3,0,0,12,8,6,2,0,10,7,0,3
Cc1cccc(Oc2ccnc(N3CCC[C@H]3C(=O)NCCCn3ccnc3)n2)c1,0,3,0,1,0,11,2,2,5,0,0,1,1,4
Nc1nc(N2CCOCC2)cc(N2CCC(C(=O)NCc3cccs3)CC2)n1,0,8,15,0,0,17,3,5,0,0,3,7,0,3
Cc1cccc(Nc2ncnc3c2CN(C(=O)c2ccc(N(C)C)c4ccccc24)CC3)c1,2,1,10,0,0,6,6,4,7,31,0,9,0,7
O=C(c1nc(SCc2ccc(Cl)cc2)n2ccccc12)N1CCN(c2ncnc3c2CN(Cc2ccccc2)CC3)CC1,0,5,9,0,7,10,3,2,13,0,0,1,0,0
Nc1nc(N2CCOCC2)cc(N2CCC(C(=O)NCCc3ccc(O)cc3)CC2)n1,0,8,0,0,4,7,2,4,6,0,2,5,0,3
COC(=O)C(CO)NC(=O)[C@@H]1CCCN1c1nccc(Oc2cccc(C)c2)n1 (stereo partly drawn),0,7,13,0,5,5,0,1,10,0,0,6,0,6
Nc1nc(Nc2ccc(C(=O)NCCc3ccncc3)cc2)cc(N2CCOCC2)n1,3,10,0,0,11,13,6,4,6,0,3,1,1,3

# Now from value to compound:
inhibition [1] [%],inhibition [2] [%],inhibition [3] [%],inhibition [4] [%],inhibition [5] [%],inhibition [6] [%],inhibition [7] [%],inhibition [8] [%],inhibition [9] [%],inhibition [10] [%],inhibition [11] [%],inhibition [12] [%],inhibition [13] [%],inhibition [14] [%],SMILES
3,12,81,83,94,95,19,45,44,43,97,90,3,99,O=C(NC[C@@H]1CCCO1)c1cccc(Nc2nccc(Nc3ccc4ncsc4c3)n2)c1
0,9,18,1,55,43,3,11,11,0,71,27,0,78,O=C(NCCc1ccc(O)cc1)c1cccc(Nc2nccc(Nc3ccc4ncsc4c3)n2)c1
0,57,29,0,7,40,5,0,18,87,6,16,1,15,Cc1cccc(N(C)c2cc(Nc3ccc(CC(=O)Nc4ccc5ncsc5c4)cc3)ncn2)c1
1,19,78,34,70,95,13,36,69,23,69,48,0,78,CN(CCc1ccccn1)C(=O)c1cccc(Nc2nccc(Nc3ccc4ncsc4c3)n2)c1
0,11,23,0,7,83,6,7,75,100,26,49,2,20,Cc1cccc(Nc2cc(Nc3cccc(C(=O)N(CC(C)O)CC(C)O)c3)ncn2)c1 (stereo not drawn)
2,20,12,0,24,26,4,0,71,100,24,27,0,15,Cc1cccc(N(C)c2cc(Nc3cccc(C(=O)NCCCn4ccnc4)c3)ncn2)c1
